This is an account of results in ChEMBL document CHEMBL4376902, “CN128: A New Orally Active Hydroxypyridinone Iron Chelator” (J Med Chem, 2020).

Data set [1] concerns Rattus norvegicus. The data set is described as follows: Iron scavenging activity in 59Fe-ferritin-loaded rat assessed as iron mobilization level at 450 umol/kg, po dosed 1 hr after 59Fe-ferritin injection and measured 24 hrs after 59Fe-ferritin injection by gamma counting method relative to control. In kind it is functional. An outline of the steps: (§1)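 Male SD rats, 300 g, fasted overnight, given about 1 μC 59Fe-ferritin i.v. under isoflurane. Chelator gavaged 1 h later, then rats housed in metabolic cages; food returned 1 h after dosing. Killed 24 h after 59Fe-ferritin. Urine, faeces, liver and gut gamma-counted. 8 rats per condition.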

Data set [2] in a line: Metal chelating activity assessed as iron chelation. An outline of the steps: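 Automated spectrophotometric titration at ca. 40 µM iron complex, 50 mm path. pH raised in 0.1-unit steps with 0.1 M KOH, 3 min equilibration per step, up to pH 12.0. Competition with metal hydrolysis species; spectra fitted over 400-700 nm using literature hydrolysis constants to give stability constants.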

Data set [3] is described as follows: Drug uptake in rat bile treated with 150 umol/kg, po (R) -3,4-Dihydroxy-1-(1 -hydroxy-3-phenylpropan-2-yl)-2-methyl- pyridin-1-ium Chloride assessed as compound formation by LC/TOF/MS/MS analysis. In kind it is ADME, organism-based. Particulars: in vivo. In a few lines:
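Bile collected from rats after an oral dose of 150 μmol/kg. Metabolites characterised by β-glucuronidase hydrolysis and LC-TOFMS/MS. M2/M1 ratio followed over 8 h.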

The nature of data set [4]: Toxicity in Sprague-Dawley rat assessed as induction of histopathological changes in thymus at 25 to 116 mg/kg, po dosed daily for 4 weeks and measured after additional 4 weeks period in absence of drug. In kind it is organism-based. The note with it: in vivo, 672 h.
Data set [5] in a line: Toxicity in Sprague-Dawley rat assessed as induction of histopathological changes in pancreas at 25 to 116 mg/kg, po dosed daily for 4 weeks and measured after additional 4 weeks period in absence of drug. The note with it: in vivo, 672 h. Type of data set: organism-based.
The nature of data set [6]: Toxicity in Sprague-Dawley rat assessed as induction of mortality at 200 mg/kg, po dosed once daily for 2 months as 5 days per week schedule. In kind it is organism-based. Particulars: in vivo, 120 h.
The nature of data set [7]: Toxicity in Sprague-Dawley rat assessed as induction of histopathological changes in bone marrow at 25 to 116 mg/kg, po dosed daily for 4 weeks and measured after additional 4 weeks period in absence of drug. In kind it is organism-based. Particulars: in vivo, 672 h.
Data set [8] has as its system Rattus norvegicus. The data set is described as follows: Iron scavenging activity in 59Fe-ferritin-loaded rat assessed as iron mobilization level at 150 to 450 umol/kg, po dosed 1 hr after 59Fe-ferritin injection and measured 24 hrs after 59Fe-ferritin injection by gamma counting method relative to control. In kind it is functional, organism-based. In a few lines:
as §1

Data set [9] deals with Mus musculus. The data set is described as follows: Toxicity in mouse assessed as increase in reticulocyte population at 200 mg/kg, po dosed once daily for 2 months as 5 days per week schedule. The note with it: in vivo, 120 h.
Data set [10] has as its system Mus musculus. The data set is described as follows: Toxicity in mouse assessed as reduction in lymphocytes counts at 200 mg/kg, po dosed once daily for 2 months as 5 days per week schedule. Particulars: in vivo, 120 h.
In data set [11] the test system is Mus musculus. The data set is described as follows: Toxicity in mouse assessed as reduction in monocytes counts at 200 mg/kg, po dosed once daily for 2 months as 5 days per week schedule. The note with it: in vivo, 120 h.
In data set [12] the test system is Mus musculus. The data set is described as follows: Toxicity in mouse assessed as reduction in neutrophils counts at 200 mg/kg, po dosed once daily for 2 months as 5 days per week schedule. Particulars: in vivo, 120 h.
A short description of data set [13]: Drug metabolism in human liver microsomes assessed as oxidative metabolism incubated for 1 hr relative to deferiprone. Type of data set: ADME, Microsome. A general note: Liver microsomes are vesicles of endoplasmic reticulum, rich in cytochrome P450 enzymes.
Data set [14] deals with Mus musculus. The data set is described as follows: Toxicity in mouse assessed as effect on platelet population at 200 mg/kg, po dosed once daily for 2 months as 5 days per week schedule. The note with it: in vivo, 120 h.
Data set [15] has as its system Mus musculus. The data set is described as follows: Toxicity in mouse assessed as reduction in eosinophils counts at 200 mg/kg, po dosed once daily for 2 months as 5 days per week schedule. The note with it: in vivo, 120 h.
Data set [16] has as its system Mus musculus. The data set is described as follows: Toxicity in mouse assessed as reduction in erythrocyte population at 200 mg/kg, po dosed once daily for 2 months as 5 days per week schedule. The note with it: in vivo, 120 h.
Data set [17] is described as follows: Drug metabolism in rat liver microsomes assessed as glucuronidation incubated for 1 hr relative to deferiprone. In kind it is ADME, Microsome. An outline of the steps: (§2)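 Compound incubated 1 h with rat or human liver microsomes, n = 4, mean ± SD. Glucuronide formed given as percentage of total chelator added. Oxidative metabolism assessed separately.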

A short description of data set [18]: Drug metabolism in rat liver microsomes assessed as oxidative metabolism incubated for 1 hr relative to deferiprone. Type of data set: ADME, Microsome.
The subject of data set [19] is Mus musculus. The data set is described as follows: Toxicity in mouse assessed as reduction in total white cell counts at 200 mg/kg, po dosed once daily for 2 months as 5 days per week schedule. Particulars: in vivo, 120 h.
The nature of data set [20]: Drug metabolism in human liver microsomes assessed as glucuronidation incubated for 1 hr relative to deferiprone. In kind it is ADME, Microsome. In a few lines: as §2

Activity calls are given as the source filed them. The calls are words filed in the database; no cut-off is given here.

With `Cc1c(O)c(O)cc[n+]1[C@@H](CO)CC(C)C.[Cl-]`, the Activity in the data set on Rattus norvegicus [1] was 8.2%.
With `CCc1c(O)c(O)cc[n+]1[C@H](CO)[C@@H](C)CC.[Cl-]`, in the data set with Rattus norvegicus [1], the Activity was 5.5%.
Consider `CC[C@H](C)[C@@H](CO)[n+]1ccc(O)c(O)c1C.[Cl-]`, for which the Activity in the data set with Rattus norvegicus [1] amounted to 10.8%.
Consider `CCc1c(O)c(O)cc[n+]1[C@@H](CO)C(C)C.[Cl-]`, for which the Activity with Rattus norvegicus [1] is 10.6%.
Take `Cc1c(O)c(O)cc[n+]1[C@@H](C)CO.[Cl-]`: the Activity in the data set with Rattus norvegicus [1] is listed as 11.9%.
Regarding `Cc1c(O[C@@H]2O[C@H](C(=O)O)[C@@H](O)[C@H](O)[C@H]2O)c(=O)ccn1[C@@H](CO)Cc1ccccc1`, the result in data set [2] was inactive. In addition, the Drug uptake entry in [3] is reported as “Metabolite_Detected”.
Consider `CCc1c(O)c(O)cc[n+]1[C@H](CO)C(C)C.[Cl-]`, for which the Activity in the data set with Rattus norvegicus [1] was 7.9%.
As for `CCc1c(O)c(O)cc[n+]1[C@H](CO)Cc1ccccc1.[Cl-]`, in the data set on Rattus norvegicus [1], the Activity is 13.1%.
On to `CCc1c(O)c(O)cc[n+]1[C@H](CO)CC(C)C.[Cl-]`, for which the Activity in the data set with Rattus norvegicus [1] is listed as 10.3%.
Turning to `Cc1c(O)c(O)cc[n+]1[C@@H](CO)C(C)C.[Cl-]`, in the data set with Rattus norvegicus [1], the Activity is 8%.
Regarding `Cc1c(O)c(=O)ccn1C` [DEFERIPRONE], the Activity in the data set with Rattus norvegicus [1] is reported as 11.8%; in [4], “Non-Toxic”; in data set [5], “Non-Toxic”; in [6] it was “Non-Toxic”; in data set [7] it was “Non-Toxic”.
Take `Cc1c(O)c(O)cc[n+]1[C@H](C)CO.[Cl-]`: the Activity in the data set on Rattus norvegicus [1] came out at 6.5%.
Consider `Cc1c(O)c(O)cc[n+]1CCO.[Cl-]`, for which the Activity in the data set with Rattus norvegicus [1] was determined as 4%.
On the same count and under the same terms, next, `CCc1c(O)c(O)cc[n+]1[C@@H](C)CO.[Cl-]`: 16%.
For the molecule `Cc1c(O)c(=O)ccn1[C@@H](CO[C@@H]1O[C@H](C(=O)O)[C@@H](O)[C@H](O)[C@H]1O)Cc1ccccc1`, the outcome in [2] was Active. In data set [3], the Drug uptake entry is recorded as “Metabolite_Detected”.
Turning to `CCc1c(O)c(O)cc[n+]1[C@H](C)CO.[Cl-]`, the Activity in the data set on Rattus norvegicus [1] worked out at 10.5%.
As to `CCc1c(O)c(O)cc[n+]1[C@@H](CO)CC(C)C.[Cl-]`, the Activity in the data set with Rattus norvegicus [1] came to 13.6%.
For `Cc1c(O)c(O)cc[n+]1[C@H](CO)C(C)C.[Cl-]`, the Activity in the data set on Rattus norvegicus [1] was 18.7%; with Rattus norvegicus [8], “Dose-dependent effect”.
On to `Cc1c(O)c(O)cc[n+]1[C@H](CO)Cc1ccccc1.[Cl-]`, for which the Activity entry is listed as “Non-Toxic” with Mus musculus [9]; 12.8% in the data set with Rattus norvegicus [1]; “Non-Toxic” in the data set with Mus musculus [10]; “Non-Toxic” in data set [6]; “Non-Toxic” with Mus musculus [11]; “Non-Toxic” in the data set on Mus musculus [12]. Besides, the Activity entry with Mus musculus [14], in the data set on Mus musculus [15], in the data set with Mus musculus [16] and in the data set with Mus musculus [19] was “Non-Toxic” throughout. For the same molecule, the Drug metabolism result in data set [13], in data set [17], in [18] and in data set [20] was “Metabolite_Detected” in each case.
`CCc1c(O)c(O)cc[n+]1[C@@H](CO)Cc1ccccc1.[Cl-]`: the Activity in the data set on Rattus norvegicus [1] is 22.3%; in the data set on Rattus norvegicus [8], “Dose-dependent effect”.
As for `CCc1c(O)c(O)cc[n+]1CCO.[Cl-]`, the Activity in the data set on Rattus norvegicus [1] is reported as 2.4%.
As to `Cc1c(O)c(O)cc[n+]1[C@H](CO)CC(C)C.[Cl-]`, the Activity in the data set on Rattus norvegicus [1] is reported as 5.8%.
